Test results: article PMC5689068 (ACS chemical neuroscience, 2016)
Read-outs that look alike come from different tables or passages of the source. Where a SMILES comes first, the peptide text is derived from it. [ ]: non-standard residue; d: D form. Oic = O=C(O)[C@@H]1C[C@@H]2CCCC[C@@H]2N1; dTic = O=C(O)[C@H]1Cc2ccccc2CN1; 2Thi = N[C@@H](Cc1cccs1)C(=O)O; Nle = CCCC[C@H](N)C(=O)O; Orn = NCCC[C@H](N)C(=O)O

Experiments:
[1] = In vitro stability in rat plasma; assay type: in vitro ADME; settings: rat; for half-life: plasma, t1/2 in rat plasma, 37 °C
BK receptors [2] = settings: competition assay using 1 nM [3H]DALKD, cited from earlier work
naïve rats = assay: von Frey filament and Infra-Red tests in naïve rats; assay type: in vivo, rat; settings: i.th. injection 3 nmol, alone
Outline: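 Nonfasted male Sprague-Dawley rats (250–300 g) carried i.th. catheters placed through the atlanto-occipital membrane to lumbar level under ketamine/xylazine (80/12 mg/kg i.p.). Naïve rats received Dyn A-(2–13) with or without test compound (3 nmol/5 µL i.th.). Tests were run every 20 min up to 120 min. Infrared paw withdrawal latency was calibrated to ~20 s on the uninjured paw; von Frey thresholds used the up-down/Dixon method. One-way ANOVA, p ≤ 0.05.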

BK receptors [3] = assay: Radioligand competition binding assay with [3H]BK in rat brain membranes; settings: for log[IC50], BK receptors, [3H]BK / IC50: pH 6.8, rat brain membranes, 1 nM [3H]BK; for IC50: read-out: IC50, BK receptors, [3H]BK; for affinity at the BK receptors (in words): D-amino acid substitutions
[4] = In vitro stability in human plasma; assay type: in vitro ADME; settings: human plasma
Outline: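 Test compound stock (50 mg/mL in water) was diluted 5-fold into lithium-heparin human plasma and incubated at 37 °C. Samples were taken at 1, 2, 4, 6, 12 and 24 h, quenched with EtOH and centrifuged. Supernatant was run on C-18 RP-HPLC (10–90% acetonitrile, 40 min). t1/2 = 0.693/b, where b is the slope of ln(fraction parent remaining) versus time. Three independent experiments.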

Row | Molecule | half-life ([1]; 24 h study) | remaining at 24 h, 10 mg/mL ([1]; rat plasma) | log[IC50], BK receptors, [3H]BK (BK receptors [3]) | IC50 (BK receptors [3]) | other results
1 | CCCC[C@H](NC(=O)[C@H](CCCNC(=N)N)NC(=O)[C@H](CCCC)NC(=O)[C@@H](N)Cc1ccccc1)C(=O)N[C@@H](CCCNC(=N)N)C(=O)N1CCC[C@H]1C(=O)N[C@@H](CCCNC(=N)N)C(=O)O [compound 4, H-Phe-Nle-Arg-Nle-Arg-Pro-Arg-OH] (H-F[Nle]R[Nle]RPR-OH) | 1.2 h | 0% | – | – | log[IC50], BK receptors (BK receptors [2]): −7.06 ± 0.10; IC50 (BK receptors [2]; read-out: IC50, BK receptors): 86 nM
2 | Dyn A-(2–13) [reference compound] | – | – | – | – | paw withdrawal latency (Infra-Red test) (naïve rats): reduced; paw withdrawal threshold (von Frey filament test) (naïve rats): reduced
3 | CC[C@H](C)[C@H](NC(=O)[C@@H](CCCNC(=N)N)NC(=O)[C@H](CC(C)C)NC(=O)[C@@H](N)Cc1ccccc1)C(=O)N[C@@H](CCCNC(=N)N)C(=O)N1CCC[C@H]1C(=O)N[C@@H](CCCCN)C(=O)O [compound 15, H-Phe-Leu-D-Arg-Ile-Arg-Pro-Lys-OH] | 31 h | 62 ± 25% | −6.51 ± 0.19 | 310 nM | –
4 | CCCC[C@H](NC(=O)[C@H](CCCNC(=N)N)NC(=O)[C@H](CC(C)C)NC(=O)[C@@H](N)Cc1ccccc1)C(=O)N[C@@H](CCCNC(=N)N)C(=O)N1CCC[C@H]1C(=O)N[C@@H](CCCCN)C(=O)O [compound 3, H-Phe-Leu-Arg-Nle-Arg-Pro-Lys-OH] (H-FLR[Nle]RPK-OH) | – | – | −7.05 ± 0.09 | – | –
5 | CC[C@H](C)[C@H](NC(=O)[C@H](CCCNC(=N)N)NC(=O)[C@H](CC(C)C)NC(=O)[C@H](Cc1ccccc1)NC)C(=O)N[C@@H](CCCNC(=N)N)C(=O)N1CCC[C@H]1C(=O)N[C@@H](CCCCN)C(=O)O [compound 20, H-NMePhe-Leu-Arg-Ile-Arg-Pro-Lys-OH] | 15 h | 31 ± 11% | −6.06 ± 0.14 | 870 nM | –
6 | H-FLRIR[2Thi]K-OH [compound 9] | – | – | −5.99 ± 0.20 | 1000 nM | –
7 | CCCC[C@H](NC(=O)[C@@H](N)Cc1ccccc1)C(=O)N[C@@H](CCCNC(=N)N)C(=O)N[C@H](C(=O)N[C@@H](CCCNC(=N)N)C(=O)N1CCC[C@H]1C(=O)N[C@@H](CCCCN)C(=O)O)[C@@H](C)CC [compound 2, H-Phe-Nle-Arg-Ile-Arg-Pro-Lys-OH] | – | – | −6.79 ± 0.10 | 160 nM | –
8 | CC[C@H](C)[C@H](NC(=O)[C@H](CCCNC(=N)N)NC(=O)[C@@H](CC(C)C)NC(=O)[C@H](N)Cc1ccccc1)C(=O)N[C@@H](CCCNC(=N)N)C(=O)N1CCC[C@H]1C(=O)N[C@@H](CCCCN)C(=O)O [compound 19, H-D-Phe-D-Leu-Arg-Ile-Arg-Pro-Lys-OH] | – | – | – | > 10000 nM | affinity at the BK receptors (in words) (BK receptors [3]): completely abolished affinity
9 | CC[C@H](C)[C@H](NC(=O)[C@H](CCCNC(=N)N)NC(=O)[C@H](CC(C)C)NC(=O)[C@H](N)Cc1ccccc1)C(=O)N[C@@H](CCCNC(=N)N)C(=O)N1CCC[C@H]1C(=O)N[C@@H](CCCCN)C(=O)O [compound 17, H-D-Phe-Leu-Arg-Ile-Arg-Pro-Lys-OH] | 19 h | 44 ± 12% | −6.60 ± 0.14 | 250 nM | –
10 | CC[C@H](C)[C@H](NC(=O)[C@H](CCCNC(=N)N)NC(=O)[C@H](CC(C)C)NC(=O)[C@@H](N)Cc1ccccc1)C(=O)N[C@@H](CCCNC(=N)N)C(=O)N1CCC[C@@H]1C(=O)N[C@@H](CCCCN)C(=O)O [compound 12, H-Phe-Leu-Arg-Ile-Arg-D-Pro-Lys-OH] | – | – | – | > 10000 nM | –
11 | CC[C@H](C)[C@H](NC(=O)[C@H](CCCNC(=N)N)NC(=O)[C@H](CC(C)C)NC(=O)[C@@H](N)Cc1ccccc1)C(=O)N[C@@H](CCCNC(=N)N)C(=O)N1[C@H](C(=O)N[C@@H](CCCCN)C(=O)O)C[C@@H]2CCCC[C@@H]21 [compound 10, H-Phe-Leu-Arg-Ile-Arg-Oic-Lys-OH] (H-FLRIR[Oic]K-OH) | – | – | −5.82 ± 0.10 | 1500 nM | –
12 | CC[C@H](C)[C@H](NC(=O)[C@H](CCCNC(=N)N)NC(=O)[C@H](CC(C)C)N(C)C(=O)[C@@H](N)Cc1ccccc1)C(=O)N[C@@H](CCCNC(=N)N)C(=O)N1CCC[C@H]1C(=O)N[C@@H](CCCCN)C(=O)O [compound 21, H-Phe-NMeLeu-Arg-Ile-Arg-Pro-Lys-OH] | > 4000 h | 100 ± 16% | – | – | half-life ([1]; calculated from a 5 day stability test): 65 h; remaining at 120 h, 10 mg/mL ([1]; rat plasma): 31%; Intact (%) ([4]; after a 24 h incubation): more than 95%; remaining at 24 h, 10 mg/mL ([4]; human): 96 ± 5%
13 | CC[C@H](C)[C@H](NC(=O)[C@H](CCCNC(=N)N)NC(=O)[C@H](CC(C)C)NC(=O)[C@@H](N)Cc1ccccc1)C(=O)N[C@@H](CCCNC(=N)N)C(=O)N1Cc2ccccc2C[C@@H]1C(=O)N[C@@H](CCCCN)C(=O)O [compound 8, H-Phe-Leu-Arg-Ile-Arg-D-Tic-Lys-OH] (H-FLRIR[dTic]K-OH) | – | – | – | > 10000 nM | –
14 | CC[C@@H](C)[C@@H](NC(=O)[C@H](CCCNC(=N)N)NC(=O)[C@H](CC(C)C)NC(=O)[C@@H](N)Cc1ccccc1)C(=O)N[C@@H](CCCNC(=N)N)C(=O)N1CCC[C@H]1C(=O)N[C@@H](CCCCN)C(=O)O [compound 14, H-Phe-Leu-Arg-D-Ile-Arg-Pro-Lys-OH] | 3.3 h | 0% | – | > 10000 nM | –
15 | CC[C@H](C)[C@H](NC(=O)[C@@H](CCCNC(=N)N)NC(=O)[C@H](CC(C)C)NC(=O)[C@H](N)Cc1ccccc1)C(=O)N[C@@H](CCCNC(=N)N)C(=O)N1CCC[C@H]1C(=O)N[C@@H](CCCCN)C(=O)O [compound 18, H-D-Phe-Leu-D-Arg-Ile-Arg-Pro-Lys-OH] | – | – | – | > 10000 nM | affinity at the BK receptors (in words) (BK receptors [3]): completely abolished affinity
16 | CCCC[C@H](NC(=O)[C@H](Cc1ccccc1)NC(C)=O)C(=O)N[C@@H](CCCNC(=N)N)C(=O)N[C@@H](CCCC)C(=O)N[C@@H](CCCNC(=N)N)C(=O)N1CCC[C@H]1C(=O)N[C@@H](CCCNC(=N)N)C(=O)O [compound 5, Ac-Phe-Nle-Arg-Nle-Arg-Pro-Arg-OH] (Ac-F[Nle]R[Nle]RPR-OH) | 3.4 h | 0% | – | – | –
17 | CC[C@H](C)[C@H](NC(=O)[C@H](CCCNC(=N)N)NC(=O)[C@H](CC(C)C)NC(=O)[C@@H](N)Cc1ccccc1)C(=O)N[C@H](CCCNC(=N)N)C(=O)N1CCC[C@H]1C(=O)N[C@@H](CCCCN)C(=O)O [compound 13, H-Phe-Leu-Arg-Ile-D-Arg-Pro-Lys-OH] | – | – | −5.23 ± 0.12 | 5900 nM | –
18 | CC[C@H](C)[C@H](NC(=O)[C@H](CCCNC(=N)N)NC(=O)[C@H](CC(C)C)NC(=O)[C@@H](N)Cc1ccccc1)C(=O)N[C@@H](CCCNC(=N)N)C(=O)N1CCC[C@H]1C(=O)N[C@H](CCCCN)C(=O)O [compound 11, H-Phe-Leu-Arg-Ile-Arg-Pro-D-Lys-OH] | – | 0% | −6.03 ± 0.14 | 830 nM | –
19 | CC[C@H](C)[C@H](NC(=O)[C@H](CCCN)NC(=O)[C@H](CC(C)C)NC(=O)[C@@H](N)Cc1ccccc1)C(=O)N[C@@H](CCCN)C(=O)N1CCC[C@H]1C(=O)N[C@@H](CCCN)C(=O)O [compound 6, H-Phe-Leu-Orn-Ile-Orn-Pro-Orn-OH] (H-FL[Orn]I[Orn]P[Orn]-OH) | – | – | −6.29 ± 0.12 | 510 nM | –
